Assay results as given in ChEMBL document CHEMBL2375225, “Structure-activity relationship of 5-chloro-2-methyl-3-(1,2,3,6-tetrahydropyridin-4-yl)-1H-indole analogues as 5-HT(6) receptor agonists” (Eur J Med Chem, 2013).

How the values were obtained:
[1] = molecular target: T1, 5-hydroxytryptamine receptor 6 (Homo sapiens, UniProt P50406); assay: Displacement of [3H]LSD from human 5HT6 receptor expressed in HEK cell membranes after 1 hr by liquid scintillation counting analysis; design: species or system HEK293
Outline: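 Compounds were made up as 1 mM DMSO stocks and diluted in 20 mM HEPES, 0.1% ascorbic acid, pH 7.4. They were incubated 1 h at 37 °C with [3H]LSD (1 nM final) and membranes (23 µg protein) from HEK cells expressing human 5-HT6. Binding was stopped by filtration through GF/B filters presoaked in 0.1% polyethyleneimine, with three buffer washes, then counted by liquid scintillation. Single determination.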

[2] = molecular target: T2, 5-hydroxytryptamine receptor 1A (Rattus norvegicus, UniProt P19327); assay: Displacement of [3H]-8-OH-DPAT from rat 5HT1A receptor
T2 sequence (P19327 whole entry): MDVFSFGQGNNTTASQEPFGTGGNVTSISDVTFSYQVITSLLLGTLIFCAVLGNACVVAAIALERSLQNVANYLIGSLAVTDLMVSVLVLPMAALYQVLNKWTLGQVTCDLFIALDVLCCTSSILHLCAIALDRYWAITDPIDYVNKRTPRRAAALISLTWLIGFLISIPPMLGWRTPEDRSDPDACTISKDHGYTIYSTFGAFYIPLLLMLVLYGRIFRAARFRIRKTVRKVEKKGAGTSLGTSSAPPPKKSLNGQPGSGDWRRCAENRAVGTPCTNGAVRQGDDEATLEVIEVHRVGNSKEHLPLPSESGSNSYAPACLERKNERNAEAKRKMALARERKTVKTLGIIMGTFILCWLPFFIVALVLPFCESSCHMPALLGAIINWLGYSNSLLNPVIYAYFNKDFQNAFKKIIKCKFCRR

[3] = Displacement of [3H]-5-HT from calf 5HT1D receptor; design: species or system Bos taurus
[4] = Displacement of [3H]-GR65630 from 5HT3 receptor in rat/mouse NG108 cells; type: cell-based
[5] = molecular target: 5-hydroxytryptamine receptor 2A (Homo sapiens, UniProt P28223); assay: Displacement of [3H]-ketanserin from human 5HT2A receptor
[6] = molecular target: 5-hydroxytryptamine receptor 1B (Rattus norvegicus, UniProt P28564); assay: Displacement of [125I]-iodocyanopindolol from rat 5HT1B receptor
[7] = molecular target: T3, 5-hydroxytryptamine receptor 2C (Homo sapiens, UniProt P28335); assay: Displacement of [3H]-mesulergine from human 5HT2C receptor
T3 sequence (P28335 whole entry): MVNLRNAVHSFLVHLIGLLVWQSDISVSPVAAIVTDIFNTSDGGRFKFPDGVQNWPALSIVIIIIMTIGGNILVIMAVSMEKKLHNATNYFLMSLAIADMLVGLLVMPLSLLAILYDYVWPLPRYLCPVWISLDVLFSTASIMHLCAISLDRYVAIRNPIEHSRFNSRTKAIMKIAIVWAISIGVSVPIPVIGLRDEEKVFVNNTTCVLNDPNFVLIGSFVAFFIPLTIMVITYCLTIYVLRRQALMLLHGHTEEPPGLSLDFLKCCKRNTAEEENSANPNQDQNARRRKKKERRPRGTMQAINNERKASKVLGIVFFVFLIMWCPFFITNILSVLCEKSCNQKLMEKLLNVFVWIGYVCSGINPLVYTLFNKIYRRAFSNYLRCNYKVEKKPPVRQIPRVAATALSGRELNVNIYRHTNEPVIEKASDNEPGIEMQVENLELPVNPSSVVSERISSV

[8] = molecular target: T1, 5-hydroxytryptamine receptor 6; assay: Partial agonist activity at human 5HT6 receptor expressed in BHK cells assessed as stimulation of cAMP production after 45 minutes; type: functional, cell-based
Outline: (§1)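 BHK cells stably transfected with the human 5-HT6 receptor, grown in MEM-α with 10% dialysed heat-inactivated FCS at 37 °C under 5% CO2. Cells were detached with 5 mM EDTA in PBS, seeded at 10,000 cells/well and left to adhere ≥12 h. They were then washed and placed in serum-free MEM-α, exposed to compound for 45 min, washed with PBS, and intracellular cAMP measured by enzyme immunoassay.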

[9] = molecular target: 5-hydroxytryptamine receptor 7 (Homo sapiens, UniProt P34969); assay: Displacement of [3H]LSD from human 5HT7 receptor
[10] = molecular target: T1, 5-hydroxytryptamine receptor 6; assay: Partial agonist activity at human 5HT6 receptor expressed in BHK cells assessed as stimulation of cAMP production after 45 minutes relative to control; type: functional, cell-based; outline: as §1
[11] = molecular target: Sodium-dependent serotonin transporter (Rattus norvegicus, UniProt P31652); assay: Displacement of [3H]-5-HT from rat SERT
[12] = molecular target: T1, 5-hydroxytryptamine receptor 6; assay: Agonist activity at human 5HT6 receptor expressed in BHK cells assessed as stimulation of cAMP production after 45 minutes; type: functional, cell-based; outline: as §1
[13] = molecular target: T1, 5-hydroxytryptamine receptor 6; assay: Agonist activity at human 5HT6 receptor expressed in BHK cells assessed as stimulation of cAMP production after 45 minutes relative to control; type: functional, cell-based; outline: as §1
[14] = molecular target: T1, 5-hydroxytryptamine receptor 6; assay: Antagonist activity at human 5HT6 receptor expressed in human HeLa cells assessed as inhibition of 5HT-induced cAMP accumulation relative to control; type: functional, cell-based; design: scale not given: the % may be the effect or the level left
[15] = molecular target: T1, 5-hydroxytryptamine receptor 6; assay: Displacement of [3H]LSD from human 5HT6 receptor expressed in CHO cell membranes after 1 hr by liquid scintillation counting analysis
[16] = molecular target: 5-hydroxytryptamine receptor 4 (Cavia porcellus, UniProt O70528); assay: Displacement of [3H]-GR113808 from guinea pig 5HT4 receptor
Chain of 5-hydroxytryptamine receptor 4 (O70528 whole entry): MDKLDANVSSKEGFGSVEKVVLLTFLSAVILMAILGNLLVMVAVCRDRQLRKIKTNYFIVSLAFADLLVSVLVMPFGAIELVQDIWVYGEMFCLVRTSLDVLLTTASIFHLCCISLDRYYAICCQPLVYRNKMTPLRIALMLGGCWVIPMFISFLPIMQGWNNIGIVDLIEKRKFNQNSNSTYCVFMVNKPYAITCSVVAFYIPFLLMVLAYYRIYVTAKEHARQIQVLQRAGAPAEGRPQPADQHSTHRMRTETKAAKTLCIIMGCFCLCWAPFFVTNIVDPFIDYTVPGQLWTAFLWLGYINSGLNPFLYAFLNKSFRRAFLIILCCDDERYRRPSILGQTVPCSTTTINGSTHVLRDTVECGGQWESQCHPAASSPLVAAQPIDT

Chain of 5-hydroxytryptamine receptor 1B (P28564 whole entry): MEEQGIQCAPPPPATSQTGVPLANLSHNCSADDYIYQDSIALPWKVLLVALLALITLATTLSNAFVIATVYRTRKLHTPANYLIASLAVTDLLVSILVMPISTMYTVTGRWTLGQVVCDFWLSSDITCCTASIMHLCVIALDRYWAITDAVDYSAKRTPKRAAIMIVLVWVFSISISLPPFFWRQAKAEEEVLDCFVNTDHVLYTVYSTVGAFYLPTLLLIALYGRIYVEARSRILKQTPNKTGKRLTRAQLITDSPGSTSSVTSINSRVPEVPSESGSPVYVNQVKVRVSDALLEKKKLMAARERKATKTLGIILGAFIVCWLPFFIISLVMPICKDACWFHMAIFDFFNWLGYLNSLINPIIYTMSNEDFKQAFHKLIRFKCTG
Chain of 5-hydroxytryptamine receptor 7 (P34969 whole entry): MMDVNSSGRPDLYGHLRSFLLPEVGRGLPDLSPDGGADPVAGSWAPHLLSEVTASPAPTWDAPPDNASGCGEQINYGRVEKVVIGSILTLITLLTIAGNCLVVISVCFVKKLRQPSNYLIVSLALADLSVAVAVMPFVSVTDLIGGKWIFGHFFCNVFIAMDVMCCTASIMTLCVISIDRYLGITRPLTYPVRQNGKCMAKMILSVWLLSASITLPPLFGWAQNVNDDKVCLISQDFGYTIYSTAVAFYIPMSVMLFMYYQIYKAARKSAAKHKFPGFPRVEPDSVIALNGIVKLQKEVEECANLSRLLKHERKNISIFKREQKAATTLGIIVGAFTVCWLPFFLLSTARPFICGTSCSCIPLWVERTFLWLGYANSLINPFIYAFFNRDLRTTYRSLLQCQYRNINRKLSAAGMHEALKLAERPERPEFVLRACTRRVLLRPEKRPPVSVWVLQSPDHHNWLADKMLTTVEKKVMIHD
Chain of Sodium-dependent serotonin transporter (P31652 whole entry): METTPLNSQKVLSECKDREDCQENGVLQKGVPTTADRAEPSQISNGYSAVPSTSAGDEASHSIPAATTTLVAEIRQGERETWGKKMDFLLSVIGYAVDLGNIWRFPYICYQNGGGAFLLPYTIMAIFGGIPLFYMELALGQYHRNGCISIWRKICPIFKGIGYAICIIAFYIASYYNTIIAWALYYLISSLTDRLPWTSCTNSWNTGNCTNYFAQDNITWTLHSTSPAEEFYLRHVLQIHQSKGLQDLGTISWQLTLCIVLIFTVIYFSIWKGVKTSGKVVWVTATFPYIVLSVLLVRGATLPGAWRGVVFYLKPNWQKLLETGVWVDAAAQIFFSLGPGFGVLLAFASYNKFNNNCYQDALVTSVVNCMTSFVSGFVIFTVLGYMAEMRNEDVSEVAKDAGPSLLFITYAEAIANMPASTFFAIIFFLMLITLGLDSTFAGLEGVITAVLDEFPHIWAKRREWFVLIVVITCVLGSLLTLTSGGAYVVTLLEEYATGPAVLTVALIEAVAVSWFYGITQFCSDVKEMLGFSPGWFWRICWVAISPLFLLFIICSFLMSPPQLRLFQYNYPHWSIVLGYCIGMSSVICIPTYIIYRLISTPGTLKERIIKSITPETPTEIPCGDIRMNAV
Chain of 5-hydroxytryptamine receptor 2A (P28223 whole entry): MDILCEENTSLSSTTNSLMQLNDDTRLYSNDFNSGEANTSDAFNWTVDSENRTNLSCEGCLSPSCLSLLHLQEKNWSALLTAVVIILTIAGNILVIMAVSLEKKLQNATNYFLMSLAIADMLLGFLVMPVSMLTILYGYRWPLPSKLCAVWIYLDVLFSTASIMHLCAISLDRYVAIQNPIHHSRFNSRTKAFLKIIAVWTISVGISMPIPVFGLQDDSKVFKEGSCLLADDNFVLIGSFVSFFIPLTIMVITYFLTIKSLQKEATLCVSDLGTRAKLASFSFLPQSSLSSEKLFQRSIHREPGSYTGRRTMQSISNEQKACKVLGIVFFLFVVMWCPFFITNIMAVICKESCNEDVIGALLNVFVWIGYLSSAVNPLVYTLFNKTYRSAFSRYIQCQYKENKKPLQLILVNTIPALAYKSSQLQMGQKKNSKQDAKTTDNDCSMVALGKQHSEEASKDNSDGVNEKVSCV
T1 sequence (P50406 whole entry): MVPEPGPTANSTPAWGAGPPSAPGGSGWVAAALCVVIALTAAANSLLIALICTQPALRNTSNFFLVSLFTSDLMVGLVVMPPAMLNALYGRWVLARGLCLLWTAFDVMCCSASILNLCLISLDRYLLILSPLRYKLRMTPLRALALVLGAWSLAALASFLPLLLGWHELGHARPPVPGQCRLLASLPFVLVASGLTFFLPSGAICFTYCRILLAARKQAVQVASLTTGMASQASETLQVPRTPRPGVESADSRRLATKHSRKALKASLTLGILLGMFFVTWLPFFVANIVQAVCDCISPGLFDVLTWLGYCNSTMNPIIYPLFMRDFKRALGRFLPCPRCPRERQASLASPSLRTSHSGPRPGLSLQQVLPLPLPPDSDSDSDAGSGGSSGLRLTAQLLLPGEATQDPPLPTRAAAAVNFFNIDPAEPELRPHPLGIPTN

CCCn1c(C)c(C2=CCNCC2)c2cc(Cl)ccc21
IC50 [1]: 80 nM

CCn1c(C)c(C2=CCNCC2)c2cc(Cl)ccc21
IC50 [1]: 100 nM

C1=C(c2c(-c3ccccc3)[nH]c3ccccc23)CCNC1
IC50 [2]: > 1000 nM | IC50 [3]: > 1000 nM | IC50 [4]: 270 nM | IC50 [5]: 50 nM | IC50 [6]: > 1000 nM | IC50 [7]: 100 nM

Cc1[nH]c2ccc(OS(=O)(=O)C(F)(F)F)cc2c1C1=CCNCC1
EC50 [8]: 32 nM | IC50 [9]: 1800 nM | IC50 [2]: > 1000 nM | Activity [10]: 65% | IC50 [3]: 35 nM | IC50 [5]: > 1000 nM | IC50 [6]: 29 nM | IC50 [7]: 990 nM | IC50 [1]: 50 nM | IC50 [11]: > 1000 nM

N#Cc1ccc2[nH]cc(C3=CCNCC3)c2c1
EC50 [8]: 130 nM | Activity [10]: 44% | IC50 [1]: 20 nM

Cc1[nH]c2ccc(F)cc2c1C1=CCNCC1
IC50 [9]: 3100 nM | IC50 [2]: > 1000 nM | EC50 [12]: 5.3 nM | IC50 [3]: 160 nM | Activity [13]: 100% | IC50 [5]: 950 nM | IC50 [6]: 200 nM | IC50 [7]: 700 nM | IC50 [1]: 30 nM | IC50 [11]: 1900 nM

CSc1ccc2[nH]c(C)c(C3=CCNCC3)c2c1
EC50 [8]: 6.6 nM | Activity [10]: 58% | IC50 [1]: 20 nM

Cc1[nH]c2ccc([N+](=O)[O-])cc2c1C1=CCNCC1
EC50 [8]: 32 nM | IC50 [9]: > 1000 nM | IC50 [2]: 890 nM | Activity [10]: 28% | IC50 [3]: 310 nM | IC50 [5]: 1000 nM | IC50 [6]: 570 nM | IC50 [7]: > 1000 nM | IC50 [1]: 10 nM | IC50 [11]: > 1000 nM

Cc1c(C2=CCNCC2)c2cc(Cl)ccc2n1S(=O)(=O)c1ccccc1
Activity [14]: 0% | IC50 [15]: 2 nM

Cc1c(C2=CCNCC2)c2cc(Cl)ccc2n1C
IC50 [1]: 40 nM

COc1ccc2[nH]cc(C3=CCNCC3)c2c1 [RU-24969]
IC50 [3]: 20 nM | IC50 [4]: > 1000 nM | IC50 [6]: 6 nM

Cc1[nH]c2ccc(NS(=O)(=O)c3ccccc3)cc2c1C1=CCNCC1
EC50 [8]: 21 nM | Activity [10]: 60% | IC50 [15]: 29 nM

Cc1[nH]c2ccc(-c3ccccc3)cc2c1C1=CCNCC1
IC50 [9]: 3700 nM | IC50 [2]: > 1000 nM | IC50 [3]: 390 nM | IC50 [5]: > 1000 nM | IC50 [6]: 140 nM | IC50 [7]: > 1000 nM | IC50 [1]: 1000 nM | IC50 [11]: > 1000 nM

Cc1[nH]c2ccc(Br)cc2c1C1=CCNCC1
IC50 [9]: 480 nM | IC50 [2]: 660 nM | EC50 [12]: 2.7 nM | IC50 [3]: 130 nM | Activity [13]: 100% | IC50 [5]: 400 nM | IC50 [6]: 75 nM | IC50 [7]: 420 nM | IC50 [1]: 10 nM | IC50 [11]: 4800 nM

Cc1[nH]c2ccc(Oc3ccccc3[N+](=O)[O-])cc2c1C1=CCNCC1
IC50 [1]: 9 nM

Cc1[nH]c2ccc(OC(C)C)cc2c1C1=CCNCC1
IC50 [1]: 100 nM

Cc1[nH]c2ccc(-c3ccsc3)cc2c1C1=CCNCC1
IC50 [9]: 690 nM | IC50 [2]: > 1000 nM | IC50 [3]: 33 nM | IC50 [5]: > 1000 nM | IC50 [6]: 12 nM | IC50 [7]: > 1000 nM | IC50 [1]: 700 nM | IC50 [11]: > 1000 nM

Cc1[nH]c2ccccc2c1C1=CCNCC1
EC50 [8]: 1100 nM | IC50 [9]: > 1000 nM | IC50 [2]: 5700 nM | Activity [10]: 78% | IC50 [3]: 1200 nM | IC50 [4]: 2300 nM | IC50 [5]: 1500 nM | IC50 [6]: 890 nM | IC50 [7]: 2900 nM | IC50 [1]: 200 nM | IC50 [16]: 1000 nM | IC50 [11]: > 1000 nM
